Measurements reported in ChEMBL document CHEMBL1127538, “Anti-HIV michellamines from Ancistrocladus korupensis” (J Med Chem, 1994).

Key:
Format in all cases: functional, cell-based
CEM-SS [1] = assay: Anticytopathic activity was measured against HIV-1(RF strain) in CEM-SS human lymphoblastoid target cells
Outline: (§1)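 Cell lines in RPMI 1640 without phenol red, with 5% fetal bovine serum, 2 mM L-glutamine and 50 µg/mL gentamicin, at 37 °C and 5% CO2. Seeded at 5 × 10^5 cells/well and infected with pretitered virus at MOI 0.01-0.05, chosen for complete cell killing by day 6. Half-log aqueous dilutions of acetate salts tested in triplicate. XTT formazan read after 6 days; EC50 is 50% inhibition of virus-induced killing.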

CEM-SS [2] = assay: Anticytopathic activity was measured against HIV-2(CBL-20 strain) in CEM-SS human lymphoblastoid target cells; outline: as §1
CEM-SS [3] = assay: Anti-HIV activity was measured against HIV-1 Promonocytropic TPI clinical isolates in CEM-SS cells; settings: Homo sapiens; outline: as §1
CEM-SS [4] = assay: Anti-HIV activity was measured against HIV-2 ROD strain laboratory strains in CEM-SS cells; settings: Homo sapiens; outline: as §1
CEM-SS [5] = assay: Anti-HIV activity was measured against HIV-1,LAV laboratory strains in CEM-SS cells; settings: Homo sapiens; outline: as §1
CEM-SS [6] = assay: Anti-HIV activity was measured against HIV-1 Lymphotropic MCK clinical isolates in CEM-SS cells; settings: Homo sapiens; outline: as §1
CCRF-CEM [7] = assay: Cytotoxicity was measured against 174*CEM/HIV-1(IIIB); settings: Homo sapiens
Outline: (§2)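 Cytotoxicity was measured in cells-plus-drug control wells run alongside the antiviral assay. Serial half-log dilutions of acetate salts were tested in triplicate. After 6 days at 37 °C, viability was read spectrophotometrically by XTT reduction to soluble formazan. IC50 is the concentration giving a 50% decrease in viable cell number.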

C-344 cell line [8] = assay: Cytotoxicity was measured against C-344/HIV-1(RF); settings: Homo sapiens; outline: as §2
CEM-SS [9] = assay: Anti-HIV activity was measured against HIV-2 CBL-20 laboratory strains in CEM-SS cells; settings: Homo sapiens; outline: as §1
MT2 [10] = assay: Anti-HIV activity was measured against drug resistant HIV-1 G9106 in MT-2 cells; settings: Homo sapiens
Outline: (§3)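 MT-2 cells (RPMI 1640 without phenol red, 5% FBS, 2 mM L-glutamine, 50 µg/mL gentamicin; 37 °C, 5% CO2) seeded at 5 × 10^5 cells/well and infected at an MOI pretitered for complete cell killing by day 6 (MOI 0.01-0.05). Serial half-log aqueous dilutions of acetate salt added in triplicate. After 6 days at 37 °C, viability read by XTT formazan. EC50 = 50% inhibition of virus-induced killing.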

CEM-SS [11] = assay: Anti-HIV activity was measured against HIV-1,RF laboratory strains in CEM-SS cells; settings: Homo sapiens; outline: as §1
MT2 [12] = assay: Anti -HIV activity was measured against MT-2/HIV-2(NIH-DZ); settings: Homo sapiens; outline: as §3
PBL [13] = assay: Anti -HIV activity was measured against PBLs/HIV-1 (WEJO); settings: Homo sapiens
Outline: (§4)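 Lymphocytes and macrophages were isolated fresh from donor whole blood by Ficoll-Hypaque centrifugation. They were infected at an MOI giving maximal virus production by day 6 and treated with half-log dilutions of acetate salts in triplicate. After 6 days at 37 °C, RT activity or p24 core protein was quantified in cell-free supernatants. EC50 is 50% inhibition of virus production.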

MT2 [14] = assay: Cytotoxicity was measured against MT-2/HIV-1(RF).; settings: Homo sapiens; outline: as §2
PMC [15] = assay: Anti -HIV activity was measured against PMCs/HIV-1(Ba-L); settings: Homo sapiens; outline: as §4
MT2 [16] = assay: Anti -HIV activity was measured against MT-2/HIV-1(RF); settings: Homo sapiens; outline: as §3
CCRF-CEM [17] = assay: Anti -HIV activity was measured against 174*CEM/HIV-1(IIIB); settings: Homo sapiens; outline: as §1
CEM-SS [18] = assay: Anti-HIV activity was measured against HIV-1 Promonocytropic 214 clinical isolates in CEM-SS cells; settings: Homo sapiens; outline: as §1
CEM-SS [19] = assay: Anti-HIV activity was measured against HIV-2 NIH-DZ strain laboratory strains in CEM-SS cells; settings: Homo sapiens; outline: as §1
C8166 [20] = assay: Cytotoxicity was measured against C8166/HIV-1(RF); settings: Homo sapiens; outline: as §2
CEM-SS [21] = assay: Anti -HIV activity was measured against CEM-SS/HIV-1 (RF); settings: Homo sapiens; outline: as §1
AA5 [22] = assay: Cytotoxicity was measured against AA5/HIV-1(IIIB); settings: Homo sapiens; outline: as §2
C-344 cell line [23] = assay: Anti -HIV activity was measured against C-344/HIV-1(RF); settings: Homo sapiens; outline: as §1
CEM-SS [24] = assay: Anti -HIV activity was measured against CEM-SS/HIV-1 (NIH-DZ); settings: Homo sapiens; outline: as §1
CEM-SS [25] = assay: Anti-HIV activity was measured against HIV-2 MS laboratory strains in CEM-SS cells; settings: Homo sapiens; outline: as §1
CEM-SS [26] = assay: Cytotoxicity was measured against CEM-SS/HIV-1 (RF); settings: Homo sapiens; outline: as §2
LDV-7 cell line [27] = assay: Anti -HIV activity was measured against LDV-7/HIV-1(RF); settings: Homo sapiens; outline: as §1
MT2 [28] = assay: Cytotoxicity was measured against MT-2/HIV-2(NIH-DZ); settings: Homo sapiens; outline: as §2
MT2 [29] = assay: Anti-HIV activity was measured against drug resistant HIV-1 A17 in MT-2 cells; settings: Homo sapiens; outline: as §3
C8166 [30] = assay: Anti -HIV activity was measured against C8166/HIV-1(RF); settings: Homo sapiens; outline: as §1
AA5 [31] = assay: Anti -HIV activity was measured against AA5/HIV-1(IIIB); settings: Homo sapiens; outline: as §1
CEM-SS [32] = assay: Cytotoxicity was measured against CEM-SS/HIV-1 (NIH-DZ); settings: Homo sapiens; outline: as §2
CEM-SS [33] = assay: Anti-HIV activity was measured against HIV-1 Lymphotropic 205 clinical isolates in CEM-SS cells; settings: Homo sapiens; outline: as §1
CEM-SS [34] = assay: Anti-HIV activity was measured against HIV-1 Promonocytropic SKI clinical isolates in CEM-SS cells; settings: Homo sapiens; outline: as §1
CEM-SS [35] = assay: Anti-HIV activity was measured against HIV-1,IIIB laboratory strains in CEM-SS cells; settings: Homo sapiens; outline: as §1
CEM-SS [36] = assay: Anti-HIV activity was measured against HIV-1 Lymphotropic G clinical isolates in CEM-SS cells; settings: Homo sapiens; outline: as §1
CEM-SS [37] = assay: Anti-HIV activity was measured against HIV-1 Promonocytropic MN clinical isolates in CEM-SS cells; settings: Homo sapiens; outline: as §1
LDV-7 cell line [38] = assay: Cytotoxicity was measured against LDV-7/HIV-1(RF); settings: Homo sapiens; outline: as §2
CEM-SS [39] = assay: Anti-HIV activity was measured against HIV-1 Lymphotropic PM16 clinical isolates in CEM-SS cells; settings: Homo sapiens; outline: as §1
PBL [40] = assay: Cytotoxicity was measured against PBLs/HIV-1 (WEJO); settings: Homo sapiens
PMC [41] = assay: Cytotoxicity was measured against PMCs/HIV-1(Ba-L); settings: Homo sapiens

`COc1cc(C)cc2c(-c3c(O)cc(O)c4c3C[C@@H](C)N[C@@H]4C)cc(-c3cc(-c4c(O)cc(O)c5c4C[C@@H](C)N[C@@H]5C)c4cc(C)cc(OC)c4c3O)c(O)c12` (stereo in doubt; form 1) [MICHELLAMINE A] showed an EC50 (CEM-SS [1]; Homo sapiens, CEM-SS) of 10 µM and an EC50 (CEM-SS [2]) of 10 µM.

For `COc1cc(C)cc2c(-c3c(O)cc(O)c4c3C[C@@H](C)N[C@@H]4C)cc(-c3cc(-c4c(O)cc(O)c5c4C[C@@H](C)N[C@@H]5C)c4cc(C)cc(OC)c4c3O)c(O)c12` (stereo in doubt; form 2) [MICHELLAMINE A], the EC50 (CEM-SS [1]; cem-ss) was 13 µM.

With `COc1cc(C)cc2c(-c3c(O)cc(O)c4c3C[C@@H](C)N[C@@H]4C)cc(-c3cc(-c4c(O)cc(O)c5c4C[C@@H](C)N[C@@H]5C)c4cc(C)cc(OC)c4c3O)c(O)c12` (stereo in doubt; form 3) [MICHELLAMINE A] the EC50 (CEM-SS [3]) was 6 µM, the EC50 (CEM-SS [4]) was 18 µM and the EC50 (CEM-SS [5]) was 4 µM. The EC50 (CEM-SS [6]) was 3000 nM, the IC50 (CCRF-CEM [7]) was > 125 µM and the IC50 (C-344 cell line [8]) was 160 µM. It also gave an EC50 (CEM-SS [9]) of 2000 nM, an EC50 (MT2 [10]) of 5 µM and an EC50 (CEM-SS [11]) of 12 µM. The EC50 (MT2 [12]) was 6 µM, the EC50 (PBL [13]) was 5 µM and the IC50 (MT2 [14]) was 200 µM. For the same compound, the EC50 (PMC [15]) was 10 µM, the EC50 (MT2 [16]) was 40 µM and the EC50 (CCRF-CEM [17]) was 23 µM. The EC50 (CEM-SS [18]) was 10 µM, the EC50 (CEM-SS [19]) was 5 µM and the IC50 (C8166 [20]) was > 240 µM. For the same compound, the EC50 (CEM-SS [21]) was 13 µM, the IC50 (AA5 [22]) was > 125 µM and the EC50 (C-344 cell line [23]) was 39 µM. It also gave an EC50 (CEM-SS [24]) of 1000 nM, an EC50 (CEM-SS [25]) of 7 µM and an IC50 (CEM-SS [26]) of 120 µM. The EC50 (LDV-7 cell line [27]) was 13 µM, the IC50 (MT2 [28]) was 100 µM and the EC50 (MT2 [29]) was 9 µM. It also gave an EC50 (C8166 [30]) of 88 µM, an EC50 (AA5 [31]) of 33 µM and an IC50 (CEM-SS [32]) of 42 µM. It also gave an EC50 (CEM-SS [33]) of 11 µM, an EC50 (CEM-SS [2]) of 2 µM and an EC50 (CEM-SS [34]) of 12 µM. For the same compound, the EC50 (CEM-SS [35]) was 1000 nM, the EC50 (CEM-SS [36]) was 3000 nM and the EC50 (CEM-SS [37]) was 13 µM. The IC50 (LDV-7 cell line [38]) was 100 µM, the EC50 (CEM-SS [39]) was 12 µM and the IC50 (PBL [40]) was > 240 µM. For the same compound, the IC50 (PMC [41]) was > 240 µM.
